Series [1] is described as follows: melting temperature; fluorescence melt of hairpins on a sequencing array, two-state fit, raised by 9.35 °C to match UV melts. The conditions noted are these: sodium 0.088 M. Summed up: (§1)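 With Cy3 and quencher oligos annealed, library hairpins on a sequenced MiSeq flow cell were imaged for Cy3 fluorescence in 50 mM Na-HEPES pH 8.0, 25 mM NaCl, in 2.5 °C steps up to 60 °C. Melting temperature and folding enthalpy were derived from bootstrapped two-state fits of signals normalised to pre-quench Cy3 and to control constructs. Four replicates were combined by inverse variance, with fitted temperatures raised by 9.35 °C to match UV melts.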

Series [2] can be described thus: folding enthalpy; higher = less favourable; fluorescence melt of hairpins on a sequencing array, two-state fit. Particulars: sodium 0.088 M. Summed up: as §1

Regarding GGGCGCGAAAGCGGGCCC ((((((....)))..))), in series [1], the Tm was 64.8 °C. Also, the folding enthalpy in series [2] was -13.4 kcal/mol.
Taken in the same sequence, the figures for GGGCGCTCGAAAGAGCCC (((..(((....)))))) were 56.9 °C and -14 kcal/mol.
Taken in the same sequence, the figures for GGGCGGGGAAACCCGCTC (.(((((....))))).) were 64.7 °C and -15.2 kcal/mol.
For GGGCGTACGAAAGTACCC (((..(((....)))))) the same measures were 50.2 °C and -17.4 kcal/mol.
With GGGCGTCGAAAGACCCC (((.(((....)))))), the Tm in series [1] turned out to be 58.9 °C. In series [2], the folding enthalpy was -37.1 kcal/mol.
For GGGCGTGGAAACACGCTC (.(((((....))))).) the same measures were 62.4 °C and -14.5 kcal/mol.
Taken in the same sequence, the figures for GGGCTAGCGAAAGCTCCC (((..(((....)))))) were 38.8 °C and -15.1 kcal/mol.
Take GGGCTAGGAAACCAGCCC (((((.(....).))))): the Tm in series [1] was 54.1 °C. The folding enthalpy in series [2] was -44.8 kcal/mol.
Regarding GGGCTAGGAAACTAACCC (((.(((....))).))), the Tm in series [1] was 39.2 °C. The folding enthalpy in series [2] is -31.5 kcal/mol.
For GGGCTCACGAAAGTGCCC (((..(((....)))))) the same measures were 51.9 °C and -21 kcal/mol.
Taken in the same sequence, the figures for GGGCTCCGAAAGGAACCC (((.(((....))).))) were 56.5 °C and -44.1 kcal/mol.
On to GGGCTCGAAAGAGCTCCC ((((((....)))..))), for which the Tm in series [1] was 50 °C. In addition, the folding enthalpy in series [2] is -10.6 kcal/mol.
Taken in the same sequence, the figures for GGGCTCGAAAGAGGCCCC ((((((....)))..))) were 67 °C and -12.3 kcal/mol.
For GGGCTGGGAAACCAACCC (((.(((....))).))) the same measures were 49 °C and -30 kcal/mol.
Taken in the same sequence, the figures for GGGCTGGGAAACCGGTCC ((.(.((....)).).)) were 49.2 °C and -44.6 kcal/mol.
With GGGCTGGGAAACTGGCCC ((((..(....)..)))), the Tm in series [1] is 54.3 °C. For the same sequence, the folding enthalpy in series [2] was -48.3 kcal/mol.
For GGGCTTACGAAAGTACCC (((..(((....)))))) the same measures were 34.4 °C and -20.9 kcal/mol.
As for GGGCTTGAAAAAGCCC ((((((....)))))), the Tm in series [1] is 68.1 °C. The folding enthalpy in series [2] was -35.8 kcal/mol.
Taken in the same sequence, the figures for GGGCTTGGAAACGAGCCC (((((.(....).))))) were 59.2 °C and -51.4 kcal/mol.
For GGGGAACGAAAGTTACCC (((.(((....))).))) the same measures were 60.6 °C and -47.9 kcal/mol.
For GGGGAACGAAAGTTGCCC (((.(((....))).))) the same measures were 64 °C and -39.1 kcal/mol.
Regarding GGGGAATCGAAAGATCCC (((..(((....)))))), the Tm in series [1] was 49.1 °C. Moreover, in series [2], the folding enthalpy was -22.5 kcal/mol.
Taken in the same sequence, the figures for GGGGACGAAAGTCAACCC ((((((....)))..))) were 49 °C and -17.6 kcal/mol.
For GGGGACGAAAGTCGGCCC ((((((....)))..))), in series [1], the Tm turned out to be 56.4 °C. Further, in series [2], the folding enthalpy is -27.2 kcal/mol.
Taken in the same sequence, the figures for GGGGACGGAAACACCCCC ((((..(....)..)))) were 34.8 °C and -22.6 kcal/mol.
Taken in the same sequence, the figures for GGGGACGGAAACGTCTCC ((.((((....)))).)) were 57.2 °C and -27.5 kcal/mol.
For GGGGACGGAAACGTTCCC (((.(((....))).))) the same measures were 61.4 °C and -43.9 kcal/mol.
Regarding GGGGAGGAAACTCCCC ((((((....)))))), in series [1], the Tm came out at 66.3 °C. For the same sequence, in series [2], the folding enthalpy is -36.9 kcal/mol.
Taken in the same sequence, the figures for GGGGAGGGAAACCTTCCC (((.(((....))).))) were 53.4 °C and -33 kcal/mol.
Consider GGGGATCGAAAGATTCCC (((.(((....))).))), for which the Tm in series [1] turned out to be 57.5 °C. For the same sequence, the folding enthalpy in series [2] is -53.6 kcal/mol.
For GGGGATGGAAACACCCCC ((((.((....)).)))) the same measures were 49 °C and -26.4 kcal/mol.
For the sequence GGGGATGGAAACATTCCC (((.(((....))).))), the Tm in series [1] is 51.6 °C. Also, in series [2], the folding enthalpy is -40.9 kcal/mol.
On to GGGGCCGAAAGGCCGCCC ((((((....)))..))), for which the Tm in series [1] worked out at 56.9 °C. Besides, the folding enthalpy in series [2] was -9.69 kcal/mol.
Taken in the same sequence, the figures for GGGGCGGGAAACCGCTCC ((.((((....)))).)) were 66.9 °C and -19.8 kcal/mol.
Taken in the same sequence, the figures for GGGGCGGGAAACCGTCCC (((.(((....))).))) were 67.7 °C and -34.9 kcal/mol.
Taken in the same sequence, the figures for GGGGCGTCGAAAGACCCC (((..(((....)))))) were 57.3 °C and -16.9 kcal/mol.
With GGGGCTGGAAACGGCCCC (((((.(....).))))), the Tm in series [1] stood at 66.8 °C. Besides, the folding enthalpy in series [2] was -40.7 kcal/mol.
Taken in the same sequence, the figures for GGGGCTGGAAACGGCCTC (.(((.(....).))).) were 50.2 °C and -20.8 kcal/mol.
With GGGGGACGAAAGTCTCCC (((.(((....))).))), the Tm in series [1] stood at 66 °C. For the same sequence, in series [2], the folding enthalpy is -34.4 kcal/mol.
For GGGGGAGAAATCCCCC ((((((....)))))) the same measures were 65.5 °C and -29.9 kcal/mol.
Taken in the same sequence, the figures for GGGGGAGGAAACTCTCCC (((.(((....))).))) were 52.7 °C and -38 kcal/mol.
For GGGGGAGGAAACTTCCCC ((((.((....)).)))) the same measures were 54.4 °C and -47.8 kcal/mol.
As for GGGGGCGAAAGCCCTCCC ((((((....)))..))), the Tm in series [1] came to 51.9 °C. For the same sequence, in series [2], the folding enthalpy is -9.75 kcal/mol.
Taken in the same sequence, the figures for GGGGGCGAAAGCCGACCC ((((((....)))..))) were 54 °C and -15.1 kcal/mol.
Taken in the same sequence, the figures for GGGGGCGAAAGCCGTCCC ((((((....)))..))) were 49.4 °C and -13.7 kcal/mol.
In the case of GGGGGCGAAAGCCTACCC ((((((....)))..))), the Tm in series [1] stood at 49.8 °C. Moreover, the folding enthalpy in series [2] was -15 kcal/mol.
For GGGGGCGAAAGCCTCCCC ((((((....)))..))) the same measures were 61.4 °C and -11.5 kcal/mol.
In the case of GGGGGCGAAAGCCTGCCC ((((((....)))..))), the Tm in series [1] amounted to 43.8 °C. Also, the folding enthalpy in series [2] was -13.7 kcal/mol.
For GGGGGCGGAAACGCCCTC (.(((((....))))).) the same measures were 63.4 °C and -11.6 kcal/mol.
For GGGGGCGGAAACGCTCCC (((.(((....))).))) the same measures were 67.6 °C and -32.6 kcal/mol.
For GGGGGGGGAAACCCCCTC (.(((((....))))).) the same measures were 67.8 °C and -12.5 kcal/mol.
With GGGGGTGGAAACGCCCCC (((((.(....).))))), the Tm in series [1] was 66.9 °C. Moreover, in series [2], the folding enthalpy is -28.9 kcal/mol.
Taken in the same sequence, the figures for GGGGTACCGAAAGGTCCC (((..(((....)))))) were 56.7 °C and -27.5 kcal/mol.
Taken in the same sequence, the figures for GGGGTACGAAAGTAACCC (((.(((....))).))) were 60.9 °C and -34.1 kcal/mol.
In the case of GGGGTAGGAAACTACCTC (.(((((....))))).), the Tm in series [1] was determined as 48 °C. In series [2], the folding enthalpy was -20 kcal/mol.
Taken in the same sequence, the figures for GGGGTAGGAAACTACTCC ((.((((....)))).)) were 47.6 °C and -30.1 kcal/mol.
For GGGGTCGAAAGACTTCCC ((((((....)))..))) the same measures were 39 °C and -15.6 kcal/mol.
Taken in the same sequence, the figures for GGGGTCGGAAACGGCCCC ((((.((....)).)))) were 67.9 °C and -31.7 kcal/mol.
In the case of GGGGTGAAAACCCC (((((....))))), the Tm in series [1] was found to be 66.6 °C. Further, in series [2], the folding enthalpy was -21.1 kcal/mol.
GGGGTGGAAACACCCC ((((((....)))))): the Tm in series [1] worked out at 68.8 °C. Further, the folding enthalpy in series [2] was -38.9 kcal/mol.
As for GGGGTGGGAAACCACCTC (.(((((....))))).), the Tm in series [1] stood at 55.2 °C. Also, the folding enthalpy in series [2] is -16.2 kcal/mol.
Take GGGGTGGGAAACCGCCTC (.((.((....)).)).): the Tm in series [1] was found to be 49.6 °C. In addition, the folding enthalpy in series [2] is -18.6 kcal/mol.
For GGGGTGGGAAACCGCTCC ((.(.((....)).).)) the same measures were 47.7 °C and -21.9 kcal/mol.
Taken in the same sequence, the figures for GGGGTTCGAAAGAACCC (((.(((....)))))) were 69.3 °C and -17.9 kcal/mol.
Taken in the same sequence, the figures for GGGGTTGGAAACAGCCCC ((((.((....)).)))) were 57.9 °C and -44.7 kcal/mol.
GGGGTTGGAAACGACCTC (.(((.(....).))).): the Tm in series [1] turned out to be 40.3 °C. Moreover, in series [2], the folding enthalpy was -20.7 kcal/mol.
Taken in the same sequence, the figures for GGGTAACCGAAAGGTCCC (((..(((....)))))) were 45.8 °C and -18 kcal/mol.
For GGGTAACGAAAGTTCCC (((.(((....)))))) the same measures were 50.1 °C and -24.4 kcal/mol.
Taken in the same sequence, the figures for GGGTAAGGAAACTCACCC ((((.((....)).)))) were 36.8 °C and -28.4 kcal/mol.
In the case of GGGTACCCGAAAGGGCCC (((..(((....)))))), the Tm in series [1] worked out at 47.8 °C. In addition, in series [2], the folding enthalpy is -18.6 kcal/mol.
Taken in the same sequence, the figures for GGGTACGAAAGTAATCCC ((((((....)))..))) were 39 °C and -20.7 kcal/mol.
Taken in the same sequence, the figures for GGGTACGAAAGTACACCC ((((((....)))..))) were 50.2 °C and -13.4 kcal/mol.
Taken in the same sequence, the figures for GGGTACGAAAGTAGACCC ((((((....)))..))) were 46.2 °C and -19.2 kcal/mol.
